# MPTP inh: permeability transition pore inhibition. isolated mouse mitochondria, Ca2+ swelling absorbance, 30 min. inhibition, % at 10 µM. actives 1.4% (n = 360,000);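 active = inhibition of 50% or more, scaled per plate between neutral and stimulator controls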;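 note: 0% = DMSO wells given calcium and 100% = 1 mM EGTA wells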
# Granule exo inh: lytic granule exocytosis inhibition. TALL-104 LAMP-1 surface exposure, flow cytometry; cells stimulated with thapsigargin and PMA. inhibition, % at 10 µM. actives 0.66% (n = 360,000);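 active = inhibition above about 55%, limit read from the data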
# UBC13 inh: human UBC13 polyubiquitination inhibition. actives 0.47% (n = 330,000). inhibition, % at 20 µM. UBC13 polyubiquitin chain formation, TR-FRET; in the data active = inhibition above about 45%, passing the limit was not always enough
# hiPSC survival: enhancers of human iPSC single-cell survival. hiPSC single-cell survival, ATPlite luminescence; 100% = ROCK inhibitor wells, 0% = DMSO. survival enhancement, % at 20 µM. actives 0.044% (n = 360,000). AID 602274; in the data active = survival enhancement above about 18%;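 note: cells exposed to compounds for 16 hours before the ATP read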
# Apaf1 inhib: inhibitors of human Apaf-1 apoptosome. O14727. reconstituted apoptosome caspase-3 activity, DEVD-Rh110 fluorescence. AID 489030. actives 0.71% (n = 330,000). inhibition, % at 20 µM; active = inhibition of at least 40% at 20 µM;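 note: plate controls were DMSO wells for no effect and DEVD-CHO caspase inhibitor wells for full effect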
#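 System: reconstituted apoptosome with Apaf-1, cytochrome c, caspase-9, procaspase-3, dATP; Signal: Rh110 fluorescence intensity; Schedule: 30 min compound preincubation, 50 min activation, room temperature; Reagent: cytochrome c trigger plus (Z-DEVD)2-Rh110 caspase-3 substrate.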
# beta cell repl: inducers of beta-cell replication in MIN6 cells; MIN6 cells proliferation, ATPlite luminescence, 48 h; cells starved in 0.2% serum; 100% = growth in 10% serum; proliferation, % at 10 µM; actives 0.29% (n = 330,000); AID 2380;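 active = compounds whose signal lies at least 3.5 SD above the mean of all wells on their plate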;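 note: 0% = DMSO-treated cells in low-serum medium and 100% = 10% serum control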
# Apaf-1 inh conf: confirmation of Apaf-1 inhibitors. actives 25% (n = 1,800). inhibition, % at 20 µM. reconstituted apoptosome, caspase-3 DEVD-Rh110 fluorescence. shares compounds with Apaf1 inhib;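 active = mean inhibition of at least 40% at 20 µM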;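 note: plate controls were DMSO wells for no effect and DEVD-CHO caspase inhibitor control wells for full effect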
# Rh110 quench: interferes with Rh110 fluorescence, flagging false Apaf-1 inhibitors; shares compounds with Apaf1 inhib; Rh110 fluorescence interference, quenched caspase reaction; activation (fluorescence interference), % at 20 µM; 1,800 tested, under 10 active; AID 504615;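 active = signal rise of 40% or more at 20 µM, treated as a fluorescence artifact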
# Apaf1 inh interf: Apaf-1 inhibitor counter-screen fluorescence artifact. shares compounds with Apaf1 inhib. fluorescence interference counterscreen, Apaf-1 assay format. IC50, µM. 460 tested, under 10 active; call rule not given here
# The depositor's hits bear a star; i = inactive; x = no result given; ! = not active in a repeat. Most compounds without a hit are left out; they make up all but 3% or so of the library.
SMILES,MPTP inh,Granule exo inh,UBC13 inh,hiPSC survival,Apaf1 inhib,beta cell repl,Apaf-1 inh conf,Rh110 quench,others
CN(C)c1ccc(-c2ccnc3c2CC(C)(C(=O)Nc2ccc(F)c(Cl)c2)O3)cc1 (configuration not stated),2,-3,x,8,x,x,x,x,
CCN(CC(=O)Nc1ccc2c(c1)OCCO2)C(=O)/C=C/c1ccc(OC)cc1OC,-2,-6,14,0,64*,2,37,15,
COc1ccc(C(=O)COC(=O)CCCN=C2NS(=O)(=O)c3ccccc32)c(OC)c1,0,-5,-2,0,51*,-4,9,1,
C[N+](C)(C)CC/C=C1/c2ccccc2CSc2ccccc21,-2,1,1,4,4,1,x,x,
Cc1ccc(S(=O)(=O)N2CCN(c3nc(CN4CCCC4)nc4sc(C)c(C)c34)CC2)cc1,0,-1,18,-1,48*,-8,29,15,
CCCN1CCN(S(=O)(=O)c2ccc3c(c2)CCC(=O)N3)CC1,-1,3,6,0,5,0,x,x,
N#CC(c1nc2ccccc2nc1N1CCCC1)S(=O)(=O)c1ccccc1 (configuration not stated),1,0,-26,-3,64*,-5,13,3,
CN(C)S(=O)(=O)c1cccc(NC(=O)COC(=O)/C=C/c2ccco2)c1,2,-3,-7,1,95*,-1,6,1,
C[C@H]1COC(=O)CC/C=C\C[C@H](CC(=O)N(CCO)Cc2ccccc2)C(=O)N1,-1,-6,3,-2,-11,-2,x,x,
COC1OC(c2ccccc2)=C(c2cnc(N)nc2)c2ccc(F)cc21 (configuration not stated),-2,-2,x,0,x,x,x,x,
Cc1cc(NC(=O)CS(=O)(=O)c2cn(Cc3cccc(C(F)(F)F)c3)c3ccccc23)no1,3,-3,x,-3,x,x,x,x,
CCOC(=O)c1cnn(-c2c(Cc3ccccc3)c(C)nc3c(-c4ccccc4)c(C)nn23)c1N,16,-3,-8,-2,62*,-3,55*,21,Apaf1 inh interf=>100
O=[N+]([O-])c1ccc(N/N=C/c2ccc(O)c(O)c2O)c(S(=O)(=O)N2CCOCC2)c1,3,3,-106,-1,63*,-5,43*,9,Apaf1 inh interf=>100
CN(C)CCOc1ccc(C(C)(C)c2ccccc2)cc1,2,-5,-5,1,-11,-2,x,x,
CN(CC(=O)NCc1ccccc1)CC(=O)Nc1ccc(Cl)c(C(F)(F)F)c1,0,7,38,0,53*,-6,37,9,
Cc1cc(C)cc(CC(=O)N2CCC2(C)C(=O)NS(=O)(=O)c2ccc(C(C)(C)C)cc2)c1 (configuration not stated),0,2,x,-2,x,x,x,x,
COc1ccc(-c2cc3ccccc3[nH]2)cc1,2,-1,17,-1,-35,-1,x,x,
CCCCn1c(N)c(N(CCOC)C(=O)c2ccc3c(c2)C(=O)N(c2cc(C)ccc2C)C3=O)c(=O)[nH]c1=O,-1,7,-19,0,-1,1,x,x,
CCN1C(=O)/C(=C/c2cccs2)N(C)C1=S,0,5,-28,0,6,1,x,x,
CCCCS(=O)(=O)NC(=O)C1(C)CCN1C(=O)C/C=C/c1ccccc1 (configuration not stated),-1,2,x,1,x,x,x,x,
Nc1ccc2cn[nH]c2c1,-1,-5,-16,4,52*,-4,30,-5,
C#CCOc1ccc(/C=C2/C(=O)N(c3cccc(C(=O)O)c3)N=C2C)cc1OC,0,-10,-26,0,43*,-1,28,19,
O=C(Nc1ccncc1)c1cc(-c2cccc(Br)c2)nc2ccccc12,2,-2,-4,0,47*,-7,19,8,
COc1ccc(NC(=O)NN2CCN(C)CC2)cc1OC,-2,0,3,0,6,-4,x,x,
CC(C)CNS(=O)(=O)c1ccc(CCC(=O)N2CCN(Cc3ccc4c(c3)OCO4)CC2)cc1,10,-2,-9,0,10,-3,x,x,
SMILES,MPTP inh,Granule exo inh,UBC13 inh,hiPSC survival,Apaf1 inhib,beta cell repl,Apaf-1 inh conf,Rh110 quench,others
O=C(c1ccc(-c2ccccc2Cl)o1)N1CCCC(C(F)(F)F)C1 (configuration not stated),0,1,16,0,41*,-1,27,3,
Cc1ccn2c(NC3CCCCC3)c(-c3cccc(SC4CCCCC4)c3)nc2c1,14,7,25,-1,40*,-6,16,-8,
O=C(O)CC1S/C(=N/N=C/c2ccc(-c3ccccc3[N+](=O)[O-])o2)NC1=O (configuration not stated),4,5,-42,-1,73*,-3,21,2,
CCCCCCC(=O)N(O)C1CC(=O)N(c2ccc(F)cc2)C1=O (configuration not stated),8,32,-7,0,-10,-4,x,x,
Cc1cc(NS(=O)(=O)c2ccc(NC(=O)Nc3cccc(C(F)(F)F)c3)cc2)no1,-1,16,-10,1,14,0,x,x,
CCOc1ccccc1/C=N/NC(=O)Cc1csc(Nc2cccc(C(F)(F)F)c2)n1,-12,-3,-9,0,18,-5,x,x,
CCOc1cc(CNc2ccc(N3CCCCC3)cc2)cc(Br)c1OCC(=O)NC(C)(C)C,6,3,3,1,44*,0,12,-2,
CC(=O)C(C(C)=O)C1(O)C(=O)c2ccccc2C1=O,0,-1,-14,-1,86*,-2,87*,-2,Apaf1 inh interf=>100
O=C(C(Cc1ccccc1)N1C(=O)c2ccccc2C1=O)N1c2ccccc2CCc2ccccc21 (configuration not stated),5,0,-13,2,40*,-5,13,1,
C=CCN(CC=C)Cc1c(O)ccc2c1oc(=O)c1ccccc12,-2,-2,25,6,47*,-1,41*,3,Apaf1 inh interf=>100
Cc1ccc(-c2ccc(/C=N/N=C3/NC(=O)C(CC(=O)O)S3)o2)c([N+](=O)[O-])c1 (configuration not stated),2,-3,-47,1,74*,-2,28,9,
N#Cc1c(N2CCCC2)nc(N)c2c(N)nc(N3CCCC3)cc12,-7,60*,-41,-4,98*,-4,99*,9,Apaf1 inh interf=>100
CCc1cccc(C)c1NC(=S)NCc1ccc2c(c1)cc(C)n2C,25,-1,4,-2,55*,-7,21,6,
CCOC(=O)Cc1csc(N/N=C/c2ccc(Cl)cc2)n1,-1,-7,-9,1,13,-1,x,x,
Cc1nc(NCCc2ccc(S(N)(=O)=O)cc2)c2c3c(sc2n1)CCC3,1,-4,5,1,-4,-2,x,x,

# From PubChem BioAssay
